Assay results published in EPA's CvTdb concentration-time database.

Tests used:
[1] = system: Rat; assay: concentration in plasma after dosing; conditions: dosed: Phenolphthalein, 25 mg/kg, iv, Female, F344
[2] = system: Rat; assay: concentration in plasma after dosing; conditions: dosed: Phenolphthalein, 25 mg/kg, iv, Female, F344; remark: listed apart in the source
[3] = system: Rat; assay: concentration in plasma after dosing; conditions: 16 h; dosed: Phenolphthalein; 25 mg/kg; iv; Female; F344
[4] = system: Rat; assay: concentration in plasma after dosing; conditions: dosed: Phenolphthalein, 25 mg/kg, iv, Female, F344; remark: listed apart in the source
[5] = system: Rat; assay: concentration in plasma after dosing; conditions: dosed: Phenolphthalein, 25 mg/kg, iv, Female, F344; remark: listed apart in the source
[6] = system: Rat; assay: concentration in plasma after dosing; conditions: dosed: Phenolphthalein, 25 mg/kg, iv, Male, F344
[7] = system: Rat; assay: concentration in plasma after dosing; conditions: dosed: Phenolphthalein, 25 mg/kg, iv, Male, F344; remark: listed apart in the source
[8] = system: Rat; assay: concentration in plasma after dosing; conditions: dosed: Phenolphthalein, 25 mg/kg, iv, Male, F344; remark: listed apart in the source
[9] = system: Rat; assay: concentration in plasma after dosing; conditions: dosed: Phenolphthalein, 25 mg/kg, iv, Female, F344; remark: listed apart in the source
[10] = system: Rat; assay: concentration in plasma after dosing; conditions: dosed: Phenolphthalein, 25 mg/kg, iv, Male, F344; remark: listed apart in the source
[11] = system: Rat; assay: concentration in plasma after dosing; conditions: 16 h; dosed: Phenolphthalein; 25 mg/kg; iv; Male; F344
[12] = system: Rat; assay: concentration in plasma after dosing; conditions: dosed: Phenolphthalein, 25 mg/kg, iv, Female, F344; remark: listed apart in the source
[13] = system: Rat; assay: concentration in plasma after dosing; conditions: 16 h; dosed: Phenolphthalein; 25 mg/kg; iv; Male; F344; remark: listed apart in the source
[14] = system: Rat; assay: concentration in plasma after dosing; conditions: dosed: Phenolphthalein, 25 mg/kg, iv, Female, F344; remark: listed apart in the source
[15] = system: Rat; assay: concentration in plasma after dosing; conditions: dosed: Phenolphthalein, 25 mg/kg, iv, Male, F344; remark: listed apart in the source
[16] = system: Rat; assay: concentration in plasma after dosing; conditions: 16 h; dosed: Phenolphthalein; 25 mg/kg; iv; Female; F344; remark: listed apart in the source
[17] = system: Rat; assay: concentration in plasma after dosing; conditions: dosed: Phenolphthalein, 25 mg/kg, iv, F344
[18] = system: Rat; assay: concentration in plasma after dosing; conditions: dosed: Phenolphthalein, 25 mg/kg, iv, Male, F344; remark: listed apart in the source
[19] = system: Rat; assay: concentration in plasma after dosing; conditions: dosed: Phenolphthalein, 25 mg/kg, iv, Female, F344; remark: listed apart in the source
[20] = system: Rat; assay: concentration in plasma after dosing; conditions: dosed: Phenolphthalein, 25 mg/kg, iv, Male, F344; remark: listed apart in the source
[21] = system: Rat; assay: concentration in plasma after dosing; conditions: dosed: Phenolphthalein, 25 mg/kg, iv, Female, F344; remark: listed apart in the source
[22] = system: Rat; assay: concentration in plasma after dosing; conditions: dosed: Phenolphthalein, 25 mg/kg, iv, Female, F344; remark: listed apart in the source
[23] = system: Rat; assay: concentration in plasma after dosing; conditions: dosed: Phenolphthalein, 25 mg/kg, iv, Male, F344; remark: listed apart in the source
[24] = system: Rat; assay: concentration in plasma after dosing; conditions: dosed: Phenolphthalein, 25 mg/kg, iv, Female, F344; remark: listed apart in the source
[25] = system: Rat; assay: concentration in plasma after dosing; conditions: dosed: Phenolphthalein, 25 mg/kg, iv, Female, F344; remark: listed apart in the source
[26] = system: Rat; assay: concentration in plasma after dosing; conditions: dosed: Phenolphthalein, 25 mg/kg, iv, Male, F344; remark: listed apart in the source
[27] = system: Rat; assay: concentration in plasma after dosing; conditions: dosed: Phenolphthalein, 25 mg/kg, iv, Female, F344; remark: listed apart in the source
[28] = system: Rat; assay: concentration in plasma after dosing; conditions: dosed: Phenolphthalein, 25 mg/kg, iv, Male, F344; remark: listed apart in the source
[29] = system: Rat; assay: concentration in plasma after dosing; conditions: dosed: Phenolphthalein, 25 mg/kg, iv, Male, F344; remark: listed apart in the source
[30] = system: Rat; assay: concentration in plasma after dosing; conditions: dosed: Phenolphthalein, 25 mg/kg, iv, Male, F344; remark: listed apart in the source
[31] = system: Rat; assay: concentration in plasma after dosing; conditions: dosed: Phenolphthalein, 25 mg/kg, iv, Male, F344; remark: listed apart in the source
[32] = system: Rat; assay: concentration in plasma after dosing; conditions: 12 h; dosed: Phenolphthalein; 25 mg/kg; iv; Female; F344
[33] = system: rat; assay: amount in expired air after dosing (umol); conditions: dosed: methanol, 100 mg/kg, iv, male, CDF(F344)/CrlBR
[34] = system: human; assay: concentration in expired air after dosing; negative times count back from the end of exposure; conditions: dosed: vinyl chloride, 2.5 ppm, inhalation
How it was run: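 A PubMed search, classifier screening and manual review identified published in vivo toxicokinetic studies, which together with two structured collections supplied concentration-versus-time and amount-versus-time points. Points were mostly digitised from plot screenshots with WebPlotDigitizer, otherwise copied from tables. Dose, route, subject details and medium were hand-curated from each paper, and sampling and analytical methods are those of the sources, often unreported.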

O=C1OC(c2ccc(O)cc2)(c2ccc(O[C@@H]3O[C@H](C(=O)O)[C@@H](O)[C@H](O)[C@H]3O)cc2)c2ccccc21 (stereo partly drawn) [Phenolphthalein Glucuronide]
Conditions	concentration in plasma [ng/mL]
[1], 5 min	3250
[1], 24 h	5140
[2], 2.5 min	10400
[2], 20 h	8670
[4], 2 h	14600
[4], 8 h	17000
[5], 1 h	22300
[5], 6 h	8560
[6], 2 h	7950
[6], 8 h	9110
[7], 1 h	19000
[7], 6 h	35900
[8], 5 min	23700
[8], 24 h	6100
[9], 5 min	69000
[9], 24 h	14700
[10], 2.5 min	2320
[10], 20 h	8550
[12], 3 h	39000
[12], 12 h	18000
[14], 4 h	18400
[14], 7 h	19500
[15], 5 h	10900
[15], 10 h	10700
[18], 1 h	18700
[18], 6 h	10700
[19], 2.5 min	15100
[19], 20 h	9500
[20], 5 min	21100
[20], 24 h	5330
[21], 5 h	16500
[21], 10 h	11300
[22], 4 h	14000
[22], 7 h	13700
[23], 3 h	32000
[23], 12 h	10500
[24], 2 h	16300
[24], 8 h	22700
[25], 1 h	9080
[25], 6 h	15200
[26], 4 h	23300
[26], 7 h	13100
[27], 5 h	16900
[27], 10 h	13300
[28], 5 h	8040
[28], 10 h	11300
[29], 2 h	22600
[29], 8 h	18600
[30], 3 h	6590
[30], 12 h	17300
[31], 4 h	8240
[31], 7 h	14400

Conditions	concentration in plasma [ng/mL]
[3]	21500
[11]	7180
[13]	37500
[16]	8150
[32]	14800

concentration in plasma [ng/mL], [17]
Conditions	Female	Male
1 h	6220	13200
2 h	22800	1490
2.5 min	26600	4740
3 h	47900	7190
4 h	50600	4000
5 h	17900	2270
5 min	49000	22300
6 h	18700	11800
7 h	35300	4350
8 h	16900	3650
10 h	11900	5440
12 h	24900	8240
16 h	8190	9210
20 h	16200	8080
24 h	9270	6210

O=C1OC(c2ccc(O)cc2)(c2ccc(O[C@@H]3O[C@H](C(=O)O)[C@@H](O)[C@H](O)[C@H]3O)cc2)c2ccccc21 (stereo partly drawn) [Phenolphthalein glucuronide]
[17], Male
Conditions	concentration in plasma [ng/mL]
2.5 min	6980
20 h	8900

O=C=O [carbon dioxide]
[33]
Conditions	amount in expired air
0.2199 h	1.76
0.5362 h	6.28
0.9412 h	13.1
1.448 h	25.8
1.93 h	37.7
2.933 h	81.5
4.445 h	151
5.995 h	221
8.01 h	278
10.01 h	322
12.03 h	335
15.08 h	344

C=CCl [vinyl chloride]
concentration in expired air [ppm], [34]
Conditions	duration: 0.25 hr	duration: 0.5 hr
2 s	1.88	–
4 min	0.0581	–
31 s	0.564	–
60 s	–	0.375
64 s	0.271	–
121 s	0.13	0.217
179 s	–	0.198
180 s	0.118	–
237 s	–	0.156
298 s	–	0.145
299 s	0.0432	–

concentration in expired air [ppm], [34], during exposure
Conditions	duration: 0.25 hr	duration: 0.5 hr
-299 s	1.81	–
-298 s	–	1.63
-241 s	–	1.74
-238 s	1.84	–
-180 s	1.88	–
-122 s	–	1.77
-119 s	1.84	–
-61 s	–	1.7
-59 s	1.96	–
-11 min	1.68	1.81
-8 min	1.64	–
-7 min	–	1.7
-3 min	–	1.79
-0.4831 h	–	1.29
-0.4663 h	–	1.4
-0.4502 h	–	1.63
-0.4157 h	–	1.7
-0.3827 h	–	1.77
-0.3489 h	–	1.79
-0.316 h	–	1.77
-0.2823 h	–	1.86
-0.2493 h	–	1.45
-0.2413 h	0.701	–
-0.2343 h	1.27	–
-0.224 h	1.59	–
-0.2163 h	–	1.86
-0.2158 h	1.57	–
-0.2001 h	1.62	–
-0.1659 h	1.79	–
-0.1496 h	–	1.7
-0.1491 h	1.72	–
-0.1161 h	1.84	–
-0.1003 h	1.79	–
-0 s	–	1.57
